Test results reported in ChEMBL document CHEMBL4043083, “Design and synthesis of bicyclic acetals as Beta Secretase (BACE1) inhibitors” (Bioorg Med Chem, 2017).

These compounds were tested against T1, Beta-secretase 1 (Homo sapiens, UniProt P56817) (assay: Inhibition of BACE1 (unknown origin) at 10 uM pre-incubated for 10 mins before addition of fluorescent substrate HiLyte FluorTM 488-Glu-Val-Asn-Leu-Asp-Ala-Glu-Phe-Lys and measured over 30 mins).
In short: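 BACE1 (1 µg/mL) preincubated with inhibitor at 10 µM, 10 min, 25 °C, then reaction started by adding the internally quenched substrate (QXL 520 quencher). Fluorescence (ex 490/em 520 nm) read over 30 min at 25 °C. Percent inhibition = (1−Vs/Vo)×100 from initial velocities with and without inhibitor.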

T1 sequence (P56817 whole entry): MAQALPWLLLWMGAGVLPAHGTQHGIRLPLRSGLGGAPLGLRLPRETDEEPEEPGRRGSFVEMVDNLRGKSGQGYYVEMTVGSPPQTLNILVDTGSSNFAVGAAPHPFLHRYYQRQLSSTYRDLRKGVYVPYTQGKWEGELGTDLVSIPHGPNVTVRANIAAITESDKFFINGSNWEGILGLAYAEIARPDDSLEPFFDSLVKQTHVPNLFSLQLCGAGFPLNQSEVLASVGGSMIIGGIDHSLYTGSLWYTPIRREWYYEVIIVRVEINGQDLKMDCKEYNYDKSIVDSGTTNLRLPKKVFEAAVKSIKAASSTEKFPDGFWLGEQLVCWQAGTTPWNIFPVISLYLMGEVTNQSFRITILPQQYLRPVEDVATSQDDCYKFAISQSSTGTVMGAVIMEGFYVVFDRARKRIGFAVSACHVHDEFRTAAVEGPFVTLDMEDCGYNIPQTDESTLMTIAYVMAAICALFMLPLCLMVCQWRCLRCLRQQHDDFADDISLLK

inhibition [%] | SMILES
61 | COC(=O)[C@@H]1O[C@@H]2O[C@H]1C(=S)N(Cc1ccccc1)[C@H]2Cc1ccccc1
36 | O=C([C@@H]1O[C@H]2CN(Cc3ccccc3)C(=O)[C@@H]1O2)N1CCCCC1
0 | CC(C)C[C@@H](CO)NC(=O)[C@H]1O[C@@H]2CN(Cc3ccccc3)C(=O)[C@H]1O2
15 | O=C([C@@H]1O[C@@H]2O[C@H]1C(=O)N(Cc1ccccc1)[C@H]2Cc1ccccc1)N1CCCCC1
5 | CCOC(=O)N1CCN(C(=O)[C@H]2O[C@H]3O[C@@H]2C(=S)N(Cc2ccccc2)[C@@H]3Cc2ccccc2)CC1
16 | CCOC(=O)N1CCN(C(=O)[C@@H]2O[C@@H]3O[C@H]2C(=S)N(Cc2ccccc2)[C@H]3Cc2ccccc2)CC1
10 | O=C([C@@H]1O[C@H]2CN(Cc3ccccc3)C(=S)[C@@H]1O2)N1CCOCC1
8 | CC(C)C[C@@H](CO)NC(=O)[C@@H]1O[C@H]2CN(Cc3ccccc3)C(=O)[C@@H]1O2
9 | COC(=O)[C@H]1O[C@H]2O[C@@H]1C(=S)N(Cc1ccccc1)[C@@H]2Cc1ccccc1
32 | O=C([C@H]1O[C@H]2O[C@@H]1C(=S)N(Cc1ccccc1)[C@@H]2Cc1ccccc1)N1CCOCC1
0 | CCOC(=O)N1CCN(C(=O)[C@@H]2O[C@H]3CN(Cc4ccccc4)C(=S)[C@@H]2O3)CC1
0 | C#CCNC(=O)[C@@H]1O[C@H]2CN(Cc3ccccc3)C[C@@H]1O2
0 | CC(C)C[C@H](CO)NC(=O)[C@@H]1O[C@H]2CN(Cc3ccccc3)C(=O)[C@@H]1O2
0 | O=C([C@@H]1O[C@@]2(c3ccccc3)CN(Cc3ccccc3)C(=O)[C@@H]1O2)N1CCOCC1
0 | CC(C)C[C@H](CO)NC(=O)[C@H]1O[C@@H]2CN(Cc3ccccc3)C(=O)[C@H]1O2
0 | O=C([C@@H]1O[C@@H]2O[C@H]1C(=S)N(Cc1ccccc1)[C@H]2Cc1ccccc1)N1CCOCC1
16 | COC(=O)[C@@H]1O[C@H]2CN(Cc3ccccc3)C(=S)[C@@H]1O2
29 | C#CCNC(=O)[C@@H]1O[C@@H]2O[C@H]1C(=O)N(Cc1ccccc1)[C@H]2Cc1ccccc1
0 | O=C(NC1CCCCC1)[C@@H]1O[C@@]2(c3ccccc3)CN(C(c3ccccc3)c3ccccc3)C(=O)[C@@H]1O2
0 | COC(=O)[C@H](c1ccccc1)N1C[C@@H]2O[C@@H](C(=O)N3CCCCC3)[C@@H](O2)C1=O

SMILES | inhibition [%]
COC(=O)[C@H](CC(C)C)N1C[C@@H]2O[C@@H](C(=O)N3CCCCC3)[C@@H](O2)C1=O | 46

What follows are compounds tested against T1, Beta-secretase 1 (assay: Inhibition of BACE1 (unknown origin) pre-incubated for 10 mins before addition of fluorescent substrate HiLyte FluorTM 488-Glu-Val-Asn-Leu-Asp-Ala-Glu-Phe-Lys and measured over 30 mins).
In short: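 Kit-based fluorometric BACE1 assay. Enzyme at 1 µg/mL, preincubated 10 min at 25 °C with inhibitor across 0.003–30 µM before substrate (QXL 520-quenched) addition. Initial velocities taken from ex 490/em 520 nm fluorescence over 30 min at 25 °C. IC50 from the dose-response, run in triplicate in three independent experiments, given as mean ± SD.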

IC50 [nM] | SMILES
2600 | COC(=O)[C@@H]1O[C@@H]2O[C@H]1C(=S)N(Cc1ccccc1)[C@H]2Cc1ccccc1
